# High-throughput results from PubChem.
# IDH1 mut inh = IDH1 R132H (human) inhibition; O75874; AID 624101; IDH1 R132H reductase, diaphorase/resazurin fluorescence, 60 min; inhibition, % at 10 µM; actives 0.18% (n = 70,000); in the data active = inhibition above about 34%; inconclusive = no clear call, values can overlap the other calls; inactive = below about 11%;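 also: 0% = DMSO and 100% = no enzyme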
# Target sequence (O75874 whole entry R132H): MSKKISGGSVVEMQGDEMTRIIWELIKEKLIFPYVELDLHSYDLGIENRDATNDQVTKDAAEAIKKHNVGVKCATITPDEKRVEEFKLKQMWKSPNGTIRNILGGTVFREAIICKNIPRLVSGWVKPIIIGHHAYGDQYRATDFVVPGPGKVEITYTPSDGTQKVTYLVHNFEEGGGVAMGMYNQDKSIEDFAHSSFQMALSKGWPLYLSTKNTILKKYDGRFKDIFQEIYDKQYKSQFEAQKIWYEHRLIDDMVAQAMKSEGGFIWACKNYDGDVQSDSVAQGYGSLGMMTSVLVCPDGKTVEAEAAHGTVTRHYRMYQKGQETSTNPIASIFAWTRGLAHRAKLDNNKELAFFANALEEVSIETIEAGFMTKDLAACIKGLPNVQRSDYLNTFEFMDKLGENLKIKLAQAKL
# T cruzi growth-1 = T. cruzi proliferation inhibition. actives 5.9% (n = 77,000). T. cruzi beta-gal in NIH3T3, GalScreen luminescence, 90 h. inhibition, % at 8.34 µM;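 active = mean inhibition above about 93%, with at least 55% of replicates each passing it, limit read from the data, passing the limit was not always enough; inconclusive = only one of those two conditions holds; inactive = neither condition holds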
# GASC1 inh = blocks human GASC-1 (KDM4C) demethylase activity | actives 0.15% (n = 96,000) | GST-KDM4C 2-372, H3K9me3 peptide, LANCE TR-FRET | Q9H3R0 | inhibition, % at 12.5 µM;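 active = mean replicate inhibition above about 25%, with at least 55% of replicates also reaching it, limit read from the data, passing the limit was not always enough; inconclusive = only one of those two conditions met; inactive = neither condition met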
#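 Compound: one test concentration per compound; Material: GST-GASC-1 enzyme fragment 2-372; Amount: GASC-1 enzyme at 10 nM final in reaction; Also added: H3K9me3 peptide substrate, Fe(II), 2-oxoglutarate; Technique: LANCE TR-FRET; Times: 30 min demethylation and 1 h detection at room temperature.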
# Pf Dd2 inh = P. falciparum Dd2 growth inhibition. SYBR Green, 72 h; hits give low values. activity change, % at 10 µM. actives 2.3% (n = 94,000). AID 1159554; in the data active = activity change below about -80%; inconclusive = no clear call, values can overlap the other calls
# T cruzi growth-2 = blocks T. cruzi growth in NIH3T3 host cells | actives 72% (n = 5,600) | shares compounds with T cruzi growth-1 | inhibition, % at 8.35 µM | T. cruzi beta-gal in NIH3T3, GalScreen luminescence, 90 h | AID 651739;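 active = mean replicate inhibition above about 95% and at least 55% of replicates individually reaching it, limit read from the data; inconclusive = only one of the two criteria is met; inactive = neither criterion is met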
# T cruzi growth-3 = blocks T. cruzi growth in NIH3T3 host cells. shares compounds with T cruzi growth-1. T. cruzi beta-gal in NIH3T3, GalScreen luminescence, 90 h. inhibition, % at 2.09 µM. actives 21% (n = 5,600). AID 651740;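 active = mean inhibition above about 95%, with at least 55% of replicates also reaching it, limit read from the data; inconclusive = meets just one of the two conditions; inactive = meets neither condition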;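 also: plate controls were neutral control median for no effect and positive control median for full effect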
# NIH3T3 tox = kills mouse NIH/3T3 fibroblasts | shares compounds with T cruzi growth-1 | actives 14% (n = 5,600) | cytotoxicity (signal decrease), % at 8.35 µM | NIH/3T3 viability, CellTiter-Glo ATP luminescence, 90 h | AID 651742;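 active = mean signal decrease across replicates above about 35% based on untreated-well scatter, with enough replicates individually passing, limit read from the data; inconclusive = no rule stated though some were filed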;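 also: 0% = median of neutral control wells and 100% = median of positive control wells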
# 3T3 cytotox 2 = kills mouse NIH/3T3 fibroblasts | shares compounds with T cruzi growth-1 | NIH/3T3 viability, CellTiter-Glo ATP luminescence, 90 h | inhibition, % at 24.9 µM | actives 56% (n = 5,600);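 active = mean loss of cell viability signal at or above a set limit, and enough replicates individually reaching it; inconclusive = meets only the mean limit or only the replicate share; inactive = meets neither condition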;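 also: 0% = median of neutral control wells and 100% = median of positive control wells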
# The depositor's hits bear a star; ? = inconclusive; / = no result shown. The list is not random: actives were taken first. Their share in the collection is about 5.8%.
SMILES,IDH1 mut inh,T cruzi growth-1,GASC1 inh,Pf Dd2 inh,T cruzi growth-2,T cruzi growth-3,NIH3T3 tox,3T3 cytotox 2
Cc1ccc(NC(=O)CSc2nc(O)c(C)c(=O)n2-c2ccccc2F)c(C)c1,1.2,/,/,/,/,/,/,/
N#Cc1ccccc1CSc1nnc(-c2ccccc2)n1-c1ccccc1,-0.3,/,/,/,/,/,/,/
CC(C)C#Cc1ccc([C@@H]2[C@@H](C#N)N(C(=O)c3cccc(F)c3)[C@H]2CO)cc1,/,96.9*,-1.7,-60.1,103.2*,81.3,9.9,32.1
C[C@@H]1CN([C@@H](C)CO)S(=O)(=O)c2ccc(C#Cc3ccncc3)cc2O[C@@H]1CN(C)C(=O)Nc1ccc2c(c1)OCO2,7.0,0.7,1.0,-12.2,/,/,/,/
CC(=O)Cc1cc(O)cc2oc(C)cc(=O)c12,0.2,/,/,/,/,/,/,/
COc1ccc(C#Cc2ccc([C@@H]3[C@@H](CO)N4CCCCN(C(=O)Nc5ccc(F)cc5)C[C@H]34)cc2)cc1,/,116.4*,-1.4,-68.0,97.2*,119.9*,122.6*,104.8*
C[C@H](CO)N1C[C@H](C)[C@@H](CN(C)CC2CC2)Oc2c(NC(=O)c3ccncc3)cccc2C1=O,-1.1,102.3*,/,8.6,77.7,22.9,-8.8,?
O=C(CC1CC1)N1CC[C@@H]2[C@H]1c1cc(-c3ccc(F)cc3)ccc1N[C@@H]2CO,/,102.9*,-0.5,5.7,102.4*,101.0*,-8.1,82.1*
COc1ccc2c3c([nH]c2c1)[C@@H](CO)N(C(=O)CN(C)C)CC31CN(Cc2ccccc2)C1,/,/,-0.1,-54.7,/,/,/,/
C/C=C/c1ccc2c(c1)O[C@@H](CN(C)Cc1ccccc1F)[C@H](C)CN([C@H](C)CO)S2(=O)=O,1.6,113.8*,2.2,-5.4,97.8*,62.3,50.7*,102.5*
Cc1ccccc1-c1ccc([C@@H]2[C@H](CO)N3CCCCN(C(=O)CN4CCOCC4)C[C@@H]23)cc1,/,101.0*,1.6,-33.9,83.7,47.1,36.0*,32.1*
OC[C@H]1[C@H](c2ccc(C#Cc3cccnc3)cc2)[C@H]2CN(Cc3ccccc3F)CCCCN21,/,110.4*,2.1,-70.6,107.0*,78.6,16.2,103.5*
CCCC#Cc1ccc2c(c1)O[C@H](CN(C)C(=O)C1CCC1)[C@H](C)CN([C@@H](C)CO)S2(=O)=O,1.8,98.3*,-0.1,-9.9,107.2*,80.2,27.5,45.3*
COc1ccc(C)cc1S(=O)(=O)N(C)CC(=O)O,-0.6,/,/,/,/,/,/,/
COCC#Cc1ccc2c(c1)O[C@@H](CN(C)Cc1cncnc1)[C@H](C)CN([C@@H](C)CO)S2(=O)=O,-0.3,106.3*,-0.1,8.3,106.4*,89.2,10.0,36.1*
C[C@H](CO)N1C[C@H](C)[C@@H](CN(C)Cc2ccc3c(c2)OCO3)Oc2c(NC(=O)Nc3ccc(C(F)(F)F)cc3)cccc2C1=O,/,103.7*,-0.1,-4.5,96.8*,105.0*,23.9,96.9*
O=C(Nc1ccc(F)cc1)N1CCCCN2[C@H](CO)[C@@H](c3ccc(-c4ccccc4F)cc3)[C@@H]2C1,/,112.2*,/,-31.1,100.6*,104.0*,32.2,104.3*
COc1ccc(S(=O)(=O)Nc2ccc3c(c2)C(=O)N([C@H](C)CO)C[C@@H](C)[C@@H](CN(C)Cc2ccc4c(c2)OCO4)OCCCC[C@H](C)O3)cc1,/,55.0,0.8,-69.2,/,/,/,/
Cc1cccc(-c2ccc([C@@H]3[C@@H](CO)N4CCCCN(C(=O)c5ccncc5)C[C@H]34)cc2)c1,/,31.5,-0.8,0.4,/,/,/,/
CCCN(C)C[C@H]1Oc2cc(C#Cc3ccncc3)ccc2S(=O)(=O)N([C@H](C)CO)C[C@H]1C,0.1,/,-1.8,-71.2,/,/,/,/
Cc1ccc(S(=O)(=O)Nc2ccc3c(c2)C(=O)N([C@@H](C)CO)C[C@@H](C)[C@@H](CN(C)C(=O)Nc2ccc(F)cc2)OCCCC[C@@H](C)O3)cc1,0.7,105.3*,-0.9,-77.1,104.3*,64.4,-2.8,-15.6
C[C@@H]1CN([C@@H](C)CO)C(=O)c2cc(NC(=O)c3ccccc3)ccc2O[C@@H](C)CCCCO[C@H]1CN(C)C(=O)CCCN(C)C,-0.6,47.0,-2.0,1.7,/,/,/,/
NC(=O)COc1ccc(/C=N/NC(=O)CCCCCCC(=O)NO)cc1,-0.1,/,/,/,/,/,/,/
CS(=O)(=O)N1[C@@H](C#N)[C@@H](c2ccc(C#CC3CC3)cc2)[C@@H]1CO,/,103.1*,-1.6,-28.4,107.4*,?,-21.5,16.1
CNC[C@H]1Oc2cc(C#CCC3CCCC3)ccc2S(=O)(=O)N([C@@H](C)CO)C[C@@H]1C,0.4,?,-2.2,-66.0,-27.5,-20.1,-2.1,-5.6
C[C@@H]1CN([C@@H](C)CO)S(=O)(=O)c2ccc(C3=CCCCC3)cc2O[C@@H]1CN(C)C(=O)c1ccc(F)cc1,-2.7,113.9*,-1.1,-0.1,106.8*,94.2,23.0,98.2*
